The values that follow come from ChEMBL document CHEMBL1177643, “Synthesis, DNA-binding ability and anticancer activity of benzothiazole/benzoxazole-pyrrolo[2,1-c][1,4]benzodiazepine conjugates” (Bioorg Med Chem, 2010).

Assay [1] relates to A-375. Put plainly: Cell cycle arrest in human A375 cells assessed as accumulation at G0/G1 phase at 1 uM after 24 hrs using propidium iodide staining by flow cytometry. The class given is functional. The method in brief: (§1)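 A375 cells (5×10^5) grown 24 h, then exposed to compound 24 h (DMSO control). Trypsin–EDTA harvest, fixed in ice-cold 70% ethanol at 4 °C 30 min, RNase A 37 °C 30 min, propidium iodide staining. DNA content measured by flow cytometry on 20,000 events, gated as sub-G1/G0, G1, S and G2/M.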

The test system of assay [2] is A-375. Nature of the assay: Cell cycle arrest in human A375 cells assessed as accumulation at G0 phase at 2 uM after 24 hrs using propidium iodide staining by flow cytometry. The class given is functional. The method in brief:
as §1

Assay [3] has as its system A-375. Nature of the assay: Cell cycle arrest in human A375 cells assessed as accumulation at G0/G1 phase at 0.5 uM after 24 hrs using propidium iodide staining by flow cytometry. The assay is classed as functional. In outline:
as §1

The subject of assay [4] is A-375. Put plainly: Cell cycle arrest in human A375 cells assessed as accumulation at G1 phase at 1 uM after 24 hrs using propidium iodide staining by flow cytometry. The assay is classed as functional. In outline: as §1
Assay [5] deals with A-375. Nature of the assay: Cell cycle arrest in human A375 cells assessed as accumulation at S phase at 0.5 uM after 24 hrs using propidium iodide staining by flow cytometry. The class given is functional. The method in brief:
as §1

The test system of assay [6] is A-375. Put plainly: Cell cycle arrest in human A375 cells assessed as accumulation at sub-G0 phase at 2 uM after 24 hrs using propidium iodide staining by flow cytometry. The class given is functional. The method in brief: as §1
Assay [7] deals with A-375. Put plainly: Cell cycle arrest in human A375 cells assessed as accumulation at G2/M phase at 0.5 uM after 24 hrs using propidium iodide staining by flow cytometry. The class given is functional. In outline: as §1
The subject of assay [8] is A-375. Put plainly: Cell cycle arrest in human A375 cells assessed as accumulation at sub-G0 phase at 0.5 uM after 24 hrs using propidium iodide staining by flow cytometry. The assay is classed as functional. In outline:
as §1

The test system of assay [9] is A-375. Nature of the assay: Cell cycle arrest in human A375 cells assessed as accumulation at G2/M phase at 1 uM after 24 hrs using propidium iodide staining by flow cytometry. The assay is classed as functional. The method in brief:
as §1

Assay [10] has as its system A-375. Put plainly: Cell cycle arrest in human A375 cells assessed as accumulation at G0 phase at 1 uM after 24 hrs using propidium iodide staining by flow cytometry. The class given is functional. The method in brief: as §1
Assay [11] deals with A-375. Nature of the assay: Cell cycle arrest in human A375 cells assessed as accumulation at sub-G0 phase at 1 uM after 24 hrs using propidium iodide staining by flow cytometry. The class given is functional. In outline: as §1
In assay [12] the test system is A-375. Nature of the assay: Cell cycle arrest in human A375 cells assessed as accumulation at S phase at 2 uM after 24 hrs using propidium iodide staining by flow cytometry. The assay is classed as functional. In outline: as §1
Assay [13] deals with A-375. Nature of the assay: Cell cycle arrest in human A375 cells assessed as accumulation at G0/G1 phase at 2 uM after 24 hrs using propidium iodide staining by flow cytometry. The assay is classed as functional. The method in brief: as §1
Assay [14] concerns A-375. Nature of the assay: Cell cycle arrest in human A375 cells assessed as accumulation at G1 phase at 2 uM after 24 hrs using propidium iodide staining by flow cytometry. The class given is functional. In outline: as §1
Assay [15] has as its system A-375. Put plainly: Cell cycle arrest in human A375 cells assessed as accumulation at G2/M phase at 2 uM after 24 hrs using propidium iodide staining by flow cytometry. The class given is functional. The method in brief:
as §1

Assay [16] concerns A-375. Put plainly: Cell cycle arrest in human A375 cells assessed as accumulation at G1 phase at 0.5 uM after 24 hrs using propidium iodide staining by flow cytometry. The assay is classed as functional. In outline:
as §1

The subject of assay [17] is A-375. Put plainly: Cell cycle arrest in human A375 cells assessed as accumulation at G0 phase at 0.5 uM after 24 hrs using propidium iodide staining by flow cytometry. The class given is functional. The method in brief: as §1
The test system of assay [18] is A-375. Nature of the assay: Cell cycle arrest in human A375 cells assessed as accumulation at S phase at 1 uM after 24 hrs using propidium iodide staining by flow cytometry. The class given is functional. The method in brief:
as §1

The subject of assay [19] is Calf thymus DNA. Nature of the assay: Binding affinity to calf thymus duplex-form DNA assessed as cleavage of pBR322 after 16 hrs by restriction endonuclease digestion assay in presence of BamHI. The assay is classed as nucleic-acid assay. Particulars: Bos taurus. The method in brief:
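pBR322 DNA (500 ng) preincubated with compound (5–30 μM) 16 h at 37 °C, then digested with BamHI (20 U) 1 h at 37 °C. Products run on 1% agarose in Tris–acetate EDTA, 80 V, 2 h. Read-out was ethidium bromide staining under UV, with an undigested and a fully digested control.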

As for `COc1cc2c(cc1O)N=C[C@@H]1CCCN1C2=O`, the Activity is 88.63% in assay [1]; 10.7% in assay [2]; 83.15% in [3]; 74.22% in [4]; 79.42% in assay [5]; 26.75% in assay [6]. Further, the Activity is 6.45% in [7]; 2.23% in [8]; 6.34% in assay [9]; 14.41% in assay [10]; 14.41% in assay [11]; 13.54% in assay [12]. Also, the Activity was 77.93% in assay [13]; 67.23% in assay [14]; 8.53% in [15]; 79.42% in [16]; 3.73% in [17]; 5.03% in assay [18]. Moreover, the Activity entry in assay [19] is “Dose-dependent effect”.
